CSN deneddyl inh: inhibitors of CSN-mediated cullin deneddylation, primary screen, biochemical, fluorescence polarization, uHTS; Purified CSN, SCF-Nedd8-OG deneddylation; inhibition, % at 12.5 µM; 0.38% of 360,000 active;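 active = pattern-corrected inhibition above about 35%, with an unprinted fluorescence ratio check between 0.5 and 1.5, limit read from the data, passing the limit was not always enough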;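 note: 0% = enzyme with substrate and 100% = substrate without enzyme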
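Material: human Csn5 produced in HEK293T cells; Input: enzyme 0.24 nM; Reagent: SCFSkp2-Nedd8OG substrate at 10 nM final; Dosing: 12.5 µM compound; Incubation: 90 min reaction at room temperature; Detection: fluorescence polarization of the substrate; Evaluation: % inhibition of substrate cleavage by Csn5; Control set: substrate-only high control, full reaction low control.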
IDE cell inh: human IDE inhibitors in live cells, primary screen, fluorescence polarization, HEK cells, FAbetaB substrate; AID 434962, 2010; FAbetaB cleavage; 0.41% of 320,000 active; inhibition, % at 5.59 µM;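 active = percent inhibition above the average of all tested compounds plus 3 SD, set per screening campaign, cut at about 16% in these data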;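 note: IDE supplied by intact live HEK cells; FP after avidin binding of uncleaved biotin substrate so inhibition keeps polarization high; 0% = DMSO wells and 100% = 60 µM reference IDE inhibitor Ii1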
IDE act: human IDE activators in live cells, primary screen, fluorescence polarization, HEK cells, FAbeta-B substrate; Insulin-degrading enzyme (Homo sapiens), P14735; FAbeta-B cleavage; 0% vehicle, 100% cell-free pure enzyme wells; activation, % at 5.96 µM; 0.073% of 340,000 active;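 active = activation above the mean of all tested compounds plus 3 SD, set per screening campaign, cut at about 17% in these data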
TPT1 inhibitor: Candida albicans TPT1 enzyme inhibitors, primary screen, biochemical, fluorescence polarization | 0.81% of 300,000 active | recombinant caTPT1, FP RNA substrate dephosphorylation | tRNA 2'-phosphotransferase TPT1 (Candida albicans SC5314) | inhibition, % at 5 µM;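 active = inhibition above the mean of all tested compounds plus 3 SD, set per screening campaign, cut at about 24% in these data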;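 note: plate controls were DMSO alone for no effect and ferristatin control at 100 nM for full effect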
HNF4A DNA FP: change in binding of human HNF4A to DNA, primary screen, biochemical, fluorescence polarization, FITC-DNA; 1 h; activity change, % at 10 µM; 0.3% of 360,000 active; AID 1224865, 2016; in the data active = activity change above about 30%, passing the limit was not always enough
Target sequence (P41235 whole entry, looked up): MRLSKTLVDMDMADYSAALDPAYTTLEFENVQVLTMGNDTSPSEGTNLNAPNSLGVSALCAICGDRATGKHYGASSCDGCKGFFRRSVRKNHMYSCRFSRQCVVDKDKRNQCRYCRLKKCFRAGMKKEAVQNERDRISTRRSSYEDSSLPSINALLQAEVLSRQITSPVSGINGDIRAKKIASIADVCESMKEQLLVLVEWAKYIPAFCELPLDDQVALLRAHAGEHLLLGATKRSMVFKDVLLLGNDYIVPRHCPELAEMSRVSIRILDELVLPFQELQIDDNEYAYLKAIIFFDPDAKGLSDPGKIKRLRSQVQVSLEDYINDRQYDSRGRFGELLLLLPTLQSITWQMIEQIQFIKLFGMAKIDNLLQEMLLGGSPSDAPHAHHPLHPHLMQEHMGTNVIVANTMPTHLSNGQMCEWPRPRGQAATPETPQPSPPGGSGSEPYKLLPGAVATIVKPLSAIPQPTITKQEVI
Rpn11 block: Rpn11 (PSMD14) deubiquitinase inhibitors, primary screen, biochemical, fluorescence polarization, uHTS; 0.59% of 360,000 active; human 26S proteasome, Ub4-pepOG fluorescence polarization; 20S core pre-blocked with epoxomicin; 26S proteasome non-ATPase regulatory subunit 14 (Homo sapiens), O00487; inhibition, % at 20 µM; AID 588493, 2011;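 active = inhibition at 20 µM, scaled to each plate's controls, above about 33%, limit read from the data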
caTPT1 confirm: Candida albicans TPT1 inhibitors, confirmation, biochemical, fluorescence polarization, triplicate; inhibition, % at 5 µM; 74% of 2,400 active; shares compounds with TPT1 inhibitor; recombinant caTPT1, RNase T1 coupled;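 active = inhibition above the primary screen limit, the mean inhibition of all tested compounds plus 3 SD, cut at about 25% in these data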
RNase T1 inh: RNase T1 inhibitors, counter-screen for TPT1 inhibitor project, biochemical, fluorescence polarization | RNase T1 cleavage, 1536-well | AID 2153, 2009 | 83% of 2,400 active | shares compounds with TPT1 inhibitor | inhibition, % at 5 µM;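 active = inhibition above the solvent-only control well mean plus 3 SD, limit set per screening run, cut at about 23% in these data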;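 note: plate controls were DMSO wells with enzyme for no effect and wells without RNase T1 for full effect; inhibitors block cleavage so intact labeled substrate keeps polarization high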
Target sequence (P00651 whole entry, looked up): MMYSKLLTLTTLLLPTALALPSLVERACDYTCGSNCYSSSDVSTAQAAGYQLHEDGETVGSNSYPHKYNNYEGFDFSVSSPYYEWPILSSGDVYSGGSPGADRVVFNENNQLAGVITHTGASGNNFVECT
IDE cell inh cf: human IDE inhibitors in live cells, confirmation, fluorescence polarization, HEK cells, FAbetaB substrate; AID 435028, 2010; inhibition, % at 5.59 µM; 51% of 1,200 active; shares compounds with IDE cell inh; FAbetaB cleavage;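 active = mean inhibition across triplicate wells above the cutoff set by the earlier primary insulin-degrading enzyme screen, cut at about 16% in these data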;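 note: 0% = DMSO wells and 100% = 60 µM reference IDE inhibitor Ii1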
HEK293 tox: cytotoxicity in HEK cells, cytotoxicity control for IDE inhibitor project, cell-based, luminescence | shares compounds with IDE cell inh | HEK293 cytotoxicity, ATP luminescence | inhibition, % at 5.59 µM | 28% of 1,200 active | AID 449730, 2010; in the data active = inhibition above about 22%;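 note: 0% = vehicle wells and 100% = reference cytotoxic drug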
Rpn11 confirm: Rpn11 (PSMD14) deubiquitinase inhibitors, confirmation, biochemical, fluorescence polarization, single concentration; shares compounds with Rpn11 block; purified human 26S proteasome, Ub4-pepOG fluorescence polarization; proteasome pretreated with epoxomicin; inhibition, % at 20 µM; 29% of 1,900 active
MMP-2 counter-1: MMP-2 enzyme inhibition, confirmation, counter-screen for RPN11 inhibitor project, biochemical, fluorescence, single concentration; inhibition, % at 20 µM; 4% of 1,900 active; recombinant MMP-2, FRET peptide cleavage fluorescence; shares compounds with Rpn11 block;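 note: human MMP-2 activated beforehand with APMA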
Thrombin FP: bovine thrombin protease inhibition, confirmation, counter-screen for Rpn11 inhibitor project, biochemical, fluorescence polarization, single concentration. bovine thrombin cleavage of Ub4-pepOG. 13% of 1,900 active. shares compounds with Rpn11 block. inhibition, % at 20 µM;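 active = mean inhibition at least 40% at 20 µM, or signal 3 deviations below plate average, so some actives read negative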;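 note: plate controls were thrombin with DMSO for no effect and buffer wells lacking thrombin for full effect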
CSN deneddyl val: Csn5 deneddylation inhibitors, confirmation, biochemical, fluorescence polarization, single concentration, SCF-Nedd8OG substrate; AID 720654, 2013; Csn5 deneddylation of SCF-Nedd8OG, 90 min; shares compounds with CSN deneddyl inh; inhibition, % at 16.6 µM; 62% of 540 active; in the data active = inhibition above about 50%;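 note: 0% = DMSO with enzyme and 100% = no enzyme wells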
MMP-2 counter-2: MMP-2 protease inhibition counter-screen, confirmation, counter-screen for CSN deneddylation inhibitor project, biochemical, fluorescence, single concentration | shares compounds with CSN deneddyl inh | recombinant MMP-2, FRET substrate fluorescence, 60 min | inhibition, % at 16.6 µM | 33% of 540 active;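 active = corrected plate-normalized z-score of 5 or more, or -5 or less, or inhibition of 15% or more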;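 note: plate controls were DMSO wells with enzyme for no effect and buffer wells lacking MMP-2 for full effect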
Thrombin cntr: blocks bovine thrombin in a CSN deneddylation counter-screen | shares compounds with CSN deneddyl inh | bovine thrombin cleavage of Ub4-pepOG, fluorescence polarization | inhibition, % at 16.6 µM | 49% of 540 active | AID 720656;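 active = inhibition at or above a set limit, with a fluorescence interference ratio between 0.5 and a set maximum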
An asterisk follows results filed as active; . = no result given; + = active, no number. This is a sample that favours compounds with a hit; in the whole collection about 1.7% have one here. Cut-off read from the data, not from the text of the source, unless noted: active = inhibition above about 40%; inactive = the rest.

SMILES | CSN deneddyl inh | IDE cell inh | IDE act | TPT1 inhibitor | HNF4A DNA FP | Rpn11 block | caTPT1 confirm | RNase T1 inh | CSN deneddyl val | MMP-2 counter-2 | Thrombin cntr | others
O=[N+]([O-])c1ccc(N/N=C/C=C/c2ccco2)cc1 | 56* | 6 | -15 | 119* | 89* | . | 123* | 122* | 52* | -3 | 44*
Cc1ccc(NC(=O)CN(C)C(=O)c2cc(-c3ccco3)nc3ccccc23)cc1 | 51* | 12 | 4 | 25* | -25 | 16 | 10 | 14 | . | 10 | -6
N=C1/C(=C/c2ccc(-c3cccc(C(=O)O)c3)o2)C(=O)N=C2SC=C(c3ccccc3)N12 | 77* | 7 | -1 | 74* | -11 | 132* | 84* | 92* | . | . | . | Rpn11 confirm=152*;MMP-2 counter-1=11;Thrombin FP=51*
CC(=O)Nc1ccc(S(=O)(=O)Nc2nc3ccccc3nc2Nc2ccc(C(=O)O)c(O)c2)cc1 | 52 | 1 | 5 | . | -30 | -51 | . | . | . | . | .
C[C@]12CCC[C@H](O1)c1c(cc3c(c1O)C(=O)c1c(O)cc(O)cc1C3=O)O2 | 38* | 3 | 4 | 80* | 69 | 52* | 89* | 99* | . | . | . | Rpn11 confirm=47*;MMP-2 counter-1=-14;Thrombin FP=-10
O=C(N/N=C/c1cc(Br)cc(Cl)c1O)c1ccc2c(c1)OCO2 | 100* | 1 | 6 | 35* | 17 | + | 33* | 45* | -106 | 29* | 20* | Rpn11 confirm=198*;MMP-2 counter-1=25;Thrombin FP=13
NC(=O)c1sc2nc3c(c(-c4ccco4)c2c1N)CCC3 | 20 | 1 | -7 | 0 | -7 | -11 | . | . | . | . | .
NS(=O)(=O)c1ccc(Nc2ccc([N+](=O)[O-])c3nonc23)cc1 | 17 | 5 | -5 | 38* | 30 | 56* | 48* | 62* | . | . | . | Rpn11 confirm=45*;MMP-2 counter-1=-71;Thrombin FP=34
COC(=O)[C@@]12C[C@@H](CC(=O)N3CCCC3)C(=O)N(CCc3ccc(OC)c(OC)c3)C1=CCC(C)(C)C2 | -4 | . | . | . | 5 | . | . | . | . | . | .
COc1cccc(CNC(=O)[C@@H]2CCCN2C(=O)[C@@H]2CCCN2C(=O)OC(C)(C)C)c1 | 2 | . | . | . | 0 | . | . | . | . | . | .
CCN(CC)S(=O)(=O)c1cccc(C(=O)N/N=C(\C)c2ccc(O)cc2O)c1 | 37* | -10 | 0 | 89* | 27 | . | 140* | 129* | 92* | -27* | 79*
Cn1c(O)c(/C=N/NC(=O)c2cc3ccccc3cc2O)c2ccccc21 | 40* | 8 | -12 | 122* | 62 | . | 127* | 125* | 75* | 1 | 45*
C(=C\c1ccco1)/C1=NN(c2ccccc2)C(c2ccco2)C1 (stereo not given) | 84* | 4 | -3 | 53* | 33 | 72* | 38* | 47* | 62* | -3 | 31* | Rpn11 confirm=70*;MMP-2 counter-1=7;Thrombin FP=55*
COc1ccccc1-c1ccc(/C=C2\C=CC(=O)O2)o1 | 77* | 29* | . | 114* | 94 | . | 117* | 113* | 48 | -26 | 53* | IDE cell inh cf=39*;HEK293 tox=12
CN1C(=O)/C(=C/c2ccc(OCc3cccc(F)c3)cc2)NC1=S | -4 | -1 | 2 | 0 | 6 | 1 | . | . | . | . | .
O=C(NCc1ccccc1)C(=O)NCC(c1ccco1)N1CCN(c2ccccc2F)CC1 (stereo not given) | -1 | -2 | 3 | -1 | 0 | 2 | . | . | . | . | .
COc1ccc(COC(=O)CNC(=O)C2CCCCC2)cc1F | -2 | -2 | -4 | . | 1 | -3 | . | . | . | . | .
Cn1c(-c2ccc(C=O)s2)nc2c3ccccc3c3ccccc3c21 | 47* | 3 | -5 | 34* | -40 | -14 | 52* | 63* | . | -18 | -72
CSCCC(c1nc2ccccc2[nH]1)n1c(/C=C/c2ccc(F)c(F)c2)nc2ccccc21 (stereo not given) | 1 | . | . | . | 2 | . | . | . | . | . | .
